Screening results: PubChem, several laboratories
697 NFkB inh: lowers PMA/ionomycin-induced NF-kB signal in 697 B cells; hit rate 0.33% among 330,000; 697 B-cell NF-kB luciferase reporter, 16 h; AID 435022; inhibition, % at 4 µM; in the data active = inhibition above about 35%
NR2E3 ag-1: activates human photoreceptor nuclear receptor NR2E3; AID 2300; hit rate 0.12% among 320,000; inhibition of corepressor binding, % at 4.78 µM; GST-NR2E3/biotin-RetCOR TR-FRET, 1536-well;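 active = percent inhibition above the cutoff of mean plus 3 SD of all tested compounds, set per screening campaign, cut at about 20% in these data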;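 note: 0% = DMSO wells and 100% = biotin wells as full block of FRET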
Target sequence (Q9Y5X4 whole entry, looked up): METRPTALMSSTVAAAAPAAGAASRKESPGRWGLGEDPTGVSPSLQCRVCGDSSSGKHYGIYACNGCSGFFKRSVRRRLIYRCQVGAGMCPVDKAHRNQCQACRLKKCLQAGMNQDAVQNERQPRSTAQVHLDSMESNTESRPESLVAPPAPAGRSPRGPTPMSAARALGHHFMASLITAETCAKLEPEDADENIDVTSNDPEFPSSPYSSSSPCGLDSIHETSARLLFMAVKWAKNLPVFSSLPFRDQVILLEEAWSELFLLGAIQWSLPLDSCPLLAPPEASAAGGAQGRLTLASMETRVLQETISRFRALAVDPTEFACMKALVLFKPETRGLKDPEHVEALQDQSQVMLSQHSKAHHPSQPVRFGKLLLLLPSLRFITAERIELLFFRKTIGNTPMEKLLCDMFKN
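Material: NR2E3–RetCOR corepressor complex / Incubation: Compound–protein incubation for 5 h at 4 °C / Dosing: compound at 4.8 µM, single dose / Detection: time-resolved FRET / Benchmarks: high control biotin, low control 0.6% DMSO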
NR2E3 ag-2: activates human NR2E3 receptor; Q9Y5X4; CHO-S Gal4-NCOR/VP16-NR2E3 two-hybrid, luciferase; inhibition of corepressor binding, % at 3.98 µM; hit rate 0.35% among 360,000; AID 602229;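 active = inhibition above the mean of all tested compounds plus 3 SD, cut at about 70% in these data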;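 note: 0% = DMSO with NR2E3 transfected cells and 100% = cells lacking NR2E3 construct; higher means lower luciferase signal from less NR2E3 corepressor binding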
miR-122 sensor: blocks miR-122 activity in Huh7 sensor cells; Huh7 miR-122 Renilla luciferase sensor, 48 h; neutral wells = 0, positive control = 100; activation (reporter increase), % at 12.5 µM; hit rate 0.3% among 340,000;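 active = mean replicate activation score at least 90 and every replicate individually at or above 90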;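 note: higher luciferase means less miR-122 activity so hits act as miR-122 inhibitors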
Jurkat NFkB inh: inhibitors of the PMA/ionomycin-induced NF-kB reporter in Jurkat cells; AID 435003; inhibition, % at 4 µM; PMA/ionomycin-induced NF-kB luciferase reporter, luminescence; hit rate 0.53% among 330,000; in the data active = inhibition above about 50%
FGF22 binding: binders of recombinant human FGF22 by thermal shift; Q9HCT0; SYPRO orange fluorescence; percent of sucrose octasulfate shift, DMSO zero; activity (Tm shift, normalised), % at 9.99 µM; hit rate 1.5% among 340,000; AID 651658;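 active = mean Tm shift, scaled 0 neutral to 100 positive control, at about 1.3% or above, every replicate too, limit read from the data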
* = called active by the depositor; [ ] = remark or other dose. Sampled rows, rich in hits. Any-hit rate of the full collection: about 2.2%.

Screening c1ccc(CNc2nnnn2-c2ccccc2)cc1 returned 697 NFkB inh 0, NR2E3 ag-1 3, NR2E3 ag-2 4, miR-122 sensor 128* and Jurkat NFkB inh 2.
COc1cc(/C=C/C(=O)O)ccc1OCc1ccc([N+](=O)[O-])cc1 was read as 697 NFkB inh -3, NR2E3 ag-1 1, NR2E3 ag-2 -3, Jurkat NFkB inh -10 and FGF22 binding 43*.
`O=C(Nc1cccc(NC(=O)c2ccco2)c1)c1cccc(Br)c1` gave 697 NFkB inh 10, NR2E3 ag-1 1, NR2E3 ag-2 -8, Jurkat NFkB inh 15 and FGF22 binding 43*.
`CC(=O)Nc1cccc(OCC(O)Cn2c(C)nc3ccccc32)c1` (configuration not stated) gave 697 NFkB inh 3, NR2E3 ag-1 -1, NR2E3 ag-2 -7, miR-122 sensor -5 and Jurkat NFkB inh 1.
`O=C(c1cccc(F)c1)N1CCCCN2[C@H](C1)[C@H](c1ccc(-c3cncnc3)cc1)[C@@H]2CO` gave miR-122 sensor 11[16.7 µM] and FGF22 binding 0.
`Cc1cc(C(F)(F)F)nc(SCCN2CCOCC2)c1C#N` gave 697 NFkB inh 13, NR2E3 ag-1 1, NR2E3 ag-2 -33, miR-122 sensor 1, Jurkat NFkB inh 2 and FGF22 binding 43*.
For O=C(NC(=S)Nc1ccc(S(=O)(=O)NC2CCCCC2)cc1)c1cccs1 the results were 697 NFkB inh -27, NR2E3 ag-1 14, NR2E3 ag-2 19, miR-122 sensor 396*, Jurkat NFkB inh -5 and FGF22 binding 0.
CCCCN(CCCC)Cc1ccc(C(=O)NN)o1 was read as 697 NFkB inh 0, NR2E3 ag-1 2, NR2E3 ag-2 19, miR-122 sensor 2, Jurkat NFkB inh -8 and FGF22 binding 44*.
`CCCC(=O)Nc1ccc(Cl)c(NC(=S)NC(=O)c2ccco2)c1` gave 697 NFkB inh -9, NR2E3 ag-1 1, NR2E3 ag-2 -24, Jurkat NFkB inh 4 and FGF22 binding 1.5*.
For Cc1noc(C)c1NC(=O)Nc1ccc2c(c1)C(=O)N([C@@H](C)CO)C[C@H](C)[C@@H](CN(C)S(=O)(=O)c1ccc(Cl)cc1)O2 the results were miR-122 sensor 3[16.7 µM] and FGF22 binding 0.
Screening Cc1ccc(-c2csc(NC(=O)CCCc3cccs3)n2)cc1 returned 697 NFkB inh -28, NR2E3 ag-1 3, NR2E3 ag-2 -32 and Jurkat NFkB inh -30.
For CCOC(=O)C(=O)Cc1nc(OCc2ccccc2)cc(OCc2ccccc2)n1 the results were NR2E3 ag-2 5 and FGF22 binding 43*.
`O=C(NCCCN1CCCC1=O)c1cccc(NS(=O)(=O)c2ccc(Br)cc2)c1` gave 697 NFkB inh 16, NR2E3 ag-1 -5, NR2E3 ag-2 -19, miR-122 sensor -5, Jurkat NFkB inh 16 and FGF22 binding -1.
For Cc1ccc(/C=C/C(=O)NCc2ccc(S(N)(=O)=O)cc2)o1 the results were NR2E3 ag-2 5 and FGF22 binding 43*.
O=C(/C=C/c1ccc(OCCCF)cc1)Nc1ccnc(-c2cccnc2)n1 was read as 697 NFkB inh -15, NR2E3 ag-1 -1, NR2E3 ag-2 -2, miR-122 sensor -6, Jurkat NFkB inh 9 and FGF22 binding 44*.
Screening CCC(=O)Nc1cc(C(=O)O)ccc1Sc1ccc(Cl)cc1 returned 697 NFkB inh 13, NR2E3 ag-1 0, NR2E3 ag-2 -4, miR-122 sensor 0, Jurkat NFkB inh 5 and FGF22 binding 44*.
For Cc1ccc(N/N=C(\C#N)C(N)=S)cc1C the results were 697 NFkB inh -7, NR2E3 ag-1 -2, NR2E3 ag-2 -9, Jurkat NFkB inh 18 and FGF22 binding 44*.
